Screening data deposited in PubChem by several laboratories.
Lmaj promast = reduces viability of Leishmania major promastigotes | resazurin fluorescence viability | inhibition, % at 10 µM | 200,000 compounds, 9% hits | AID 1063; in the data active = inhibition above about 50%;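 also: promastigotes grown with compound for 44 hours at 28 °C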
PMI act satM6P = activators of human phosphomannose isomerase at near-saturating mannose 6-phosphate; P34949; 190,000 compounds, 0.34% hits; activation factor at 20 µM; coupled PMI enzyme assay, resazurin fluorescence, 20 min; hits give high values; 1 = untreated enzyme, 0 = substrate-free blank;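 active = activation factor of 2 or more at 20 µM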
Target sequence (P34949 whole entry, looked up): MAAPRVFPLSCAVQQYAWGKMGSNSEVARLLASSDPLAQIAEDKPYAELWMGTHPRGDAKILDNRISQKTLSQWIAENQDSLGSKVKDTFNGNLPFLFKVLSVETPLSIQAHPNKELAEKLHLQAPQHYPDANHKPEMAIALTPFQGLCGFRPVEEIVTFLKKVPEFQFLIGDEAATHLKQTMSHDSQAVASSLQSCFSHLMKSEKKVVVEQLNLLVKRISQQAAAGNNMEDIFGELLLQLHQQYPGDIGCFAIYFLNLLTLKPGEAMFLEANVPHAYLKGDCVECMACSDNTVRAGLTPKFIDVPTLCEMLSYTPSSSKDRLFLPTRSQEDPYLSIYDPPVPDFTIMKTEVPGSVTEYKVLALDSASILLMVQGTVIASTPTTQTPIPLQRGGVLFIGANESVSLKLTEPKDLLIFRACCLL
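Material: human phosphomannose isomerase with PGI, G6PDH, diaphorase coupling enzymes. Quantity: 15 ng/mL PMI. Medium: HEPES pH 7.4 buffer with MgCl2 and Tween-20. Reagent: Near-saturating mannose-6-phosphate, 1.0 mM. Compound: 20 µM single dose. Times: enzyme reaction with compound 20 min at room temperature. Detection: resorufin fluorescence at Ex 544/Em 590 nm.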
PTEN del growth = suppresses growth of cells with PTEN deletion. HCT116 PTEN-null viability, CellTiter-Glo, 60 h; hits give low values. viability, % at 10 µM. 140,000 compounds, 1.2% hits. AID 827;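 active = viability at or below a set limit, 4 SD under the median of all tested compounds, cut at about 3.7% in these data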;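 also: PTEN knockout HCT116 line with beta catenin targeted HCT116 as companion control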
PMI act = phosphomannose isomerase (human) activation; 190,000 compounds, 0.005% hits; activation factor at 20 µM; P34949; purified human PMI, coupled resazurin fluorescence, 20 min; hits give high values; 1 = vehicle control, 0 substrate-free wells;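 active = activation factor of 2 or more at 20 µM, relative to plate controls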
bCat KO growth = beta-catenin-lacking colon tumor cell growth suppression; AID 818; HCT116 beta-catenin knockout viability, CellTiter-Glo, 60 h; hits give low values; viability, % at 10 µM; 140,000 compounds, 1.5% hits;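 active = viability at or under a set limit, the compound median less 4 SD, cut at about 6% in these data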
Each line names hits and unclear results; the compound was inactive in the other large screens. This is a sample that favours compounds with a hit; in the whole collection about 9.6% have one here.

CCOC(=O)c1ccc(NC(=O)COC)cc1	none
O=C(CCCn1cnc([N+](=O)[O-])n1)Nc1cccc(Cl)c1Cl	Lmaj promast 93.9
Cc1cc(C)c(NC(=S)N(CCCN2CCOCC2)Cc2cccnc2)c(C)c1	none (no result: PTEN del growth, bCat KO growth)
CCCn1c(C)cc(C(=O)CSc2nc3ccccc3c(=O)n2Cc2ccco2)c1C	Lmaj promast 88.6
COc1ccc(-c2nc(=S)c3c([nH]2)Oc2ccc(C)cc2C3)cc1O	Lmaj promast 97.1, PMI act satM6P 2.1
Cc1ccccc1NC1=NCC(c2ccc([N+](=O)[O-])cc2)S1 (stereo not given)	none (no result: PTEN del growth, bCat KO growth)
COc1ccccc1N(C(=O)c1ccncc1)c1nc(-c2ccc([N+](=O)[O-])cc2)cs1	Lmaj promast 99
O=C(CSc1ncn[nH]1)Nc1cc(S(=O)(=O)N2CCCC2)ccc1Cl	none (no result: PTEN del growth, bCat KO growth)
Cc1ccc(NC(=O)Nc2nc(-c3ccc(C)s3)cs2)cc1	none
Cc1ccc(C(c2nnnn2C(C)(C)C)N(Cc2ccco2)Cc2cccs2)cc1 (stereo not given)	none
Cc1cccc(NC(=O)/C(C#N)=C\c2cccnc2)c1	none
CCN1CCCC1Cn1cnc2c([nH]c3cccc(Cl)c32)c1=O (stereo not given)	Lmaj promast 81.3
CCC(CC)C(=O)Nc1cc(C)cc(C)c1	none
CCOC(=O)Cn1c(=O)oc2cc(S(=O)(=O)N3CCCc4ccccc43)ccc21	Lmaj promast 81.2
CCC(C(=O)Nc1ccsc1C(=O)OC)c1ccccc1 (stereo not given)	none (no result: PTEN del growth, bCat KO growth)
CCN(CC)S(=O)(=O)c1ccc(Cl)c(C(=O)Nc2cc(C)nn2-c2ccccc2)c1	Lmaj promast 64.9
O=C(c1ccccc1)c1ccc(OCCOCCN2CCN(Cc3ccccc3)CC2)cc1	Lmaj promast 56.1 (no result: PTEN del growth, bCat KO growth)
CCOC(=O)C1C(=O)CC(C)(O)C(C(=O)OCC)C1c1ccco1 (stereo not given)	none
CC(C)Oc1ccc(C(=O)CCN2CCCCC2)cc1	Lmaj promast 90
COc1ccc(N2CCN(C(=O)C3CCN(S(=O)(=O)c4ccc(F)cc4)CC3)CC2)cc1	none (no result: PTEN del growth, bCat KO growth)
CC(C)CN(CC(C)C)S(=O)(=O)N1CCC(C(=O)NCc2ccc3c(c2)OCO3)CC1	none (no result: PTEN del growth, bCat KO growth)
CCc1nnc(NC(=O)C2CCCN2S(=O)(=O)c2ccc(F)cc2)s1 (stereo not given)	none
Cc1ccccc1NC(=S)NC1(C)CCS(=O)(=O)C1 (stereo not given)	Lmaj promast 54
CC(=O)Oc1ccc(-c2csc(Nc3ccc(S(N)(=O)=O)cc3)n2)cc1	Lmaj promast 55 (no result: PMI act satM6P, PTEN del growth, PMI act, bCat KO growth)
COC(=O)c1ccc(Oc2coc3cc(OCc4ccc([N+](=O)[O-])cc4)ccc3c2=O)cc1	none
COc1ccc2cc3cc(C(=O)Nc4ccc5c(c4)OCCO5)oc3nc2c1	Lmaj promast 100
O=C(Nc1nnc(SCC(=O)N2CCCc3ccccc32)s1)c1cccc2ccccc12	Lmaj promast 96
O=C(NCc1ccc(F)cc1)C(C(=O)NCc1ccc(F)cc1)c1ncc(C(F)(F)F)cc1Cl	none (no result: PTEN del growth, bCat KO growth)
COc1ccc(-n2nc(C#N)c(Cl)cc2=O)cc1	Lmaj promast 99.5 (no result: PTEN del growth, bCat KO growth)
Clc1ncnc2scc(C3COc4ccccc4O3)c12 (stereo not given)	Lmaj promast 71
Cc1cc(Cl)c(OCCOCCN2CCC(C)CC2)c(Br)c1	Lmaj promast 99
COc1cc(C)ccc1OCCOCCN(C)Cc1ccccc1	Lmaj promast 91
CCC(c1nnnn1C1CCCCC1)N1CCN(C2CCCC2)CC1 (stereo not given)	Lmaj promast 65
O=C(NCC1CCCO1)C(=Cc1cccc([N+](=O)[O-])c1)C(=O)NCC1CCCO1 (stereo not given)	bCat KO growth 5.2
Clc1ncnc2scc(-c3ccc(Br)cc3)c12	Lmaj promast 94
COC(=O)c1cc(=O)n(Cc2ccco2)c(=Nc2ccc(F)cc2)s1	Lmaj promast 96 (no result: PTEN del growth, bCat KO growth)
S=c1[nH]nc(COc2ccccc2)n1/N=C/C=C/c1ccccc1	none
CC(=O)NCCn1c(SCc2cc(=O)n3cc(Cl)ccc3n2)nc2ccccc2c1=O	none
O=C(CSc1ccc(Cl)cc1)NCC1CCCO1 (stereo not given)	none
S=c1[nH]nc(COc2ccccc2)n1/N=C/C(Cl)=C/c1ccccc1	Lmaj promast 80.6
CCCCC(NC(C)=O)c1nc2ccccc2n1CCCC (stereo not given)	none
